Experimental data reported in ChEMBL document CHEMBL3611971, “Multifunctional novel Diallyl disulfide (DADS) derivatives with β-amyloid-reducing, cholinergic, antioxidant and metal chelating properties for the treatment of Alzheimer's disease” (Bioorg Med Chem, 2015).
Values belong to the compound of their own block, whether it stands above or below them.

Columns and labels:
Cholinesterase = Cholinesterase (Equus caballus, UniProt P81908); test: Inhibition of equine serum BuChE using DTNB as substrate incubated for 5 mins prior to substrate addition measured after 2 mins by Ellman's method
Chain of Cholinesterase (P81908 whole entry): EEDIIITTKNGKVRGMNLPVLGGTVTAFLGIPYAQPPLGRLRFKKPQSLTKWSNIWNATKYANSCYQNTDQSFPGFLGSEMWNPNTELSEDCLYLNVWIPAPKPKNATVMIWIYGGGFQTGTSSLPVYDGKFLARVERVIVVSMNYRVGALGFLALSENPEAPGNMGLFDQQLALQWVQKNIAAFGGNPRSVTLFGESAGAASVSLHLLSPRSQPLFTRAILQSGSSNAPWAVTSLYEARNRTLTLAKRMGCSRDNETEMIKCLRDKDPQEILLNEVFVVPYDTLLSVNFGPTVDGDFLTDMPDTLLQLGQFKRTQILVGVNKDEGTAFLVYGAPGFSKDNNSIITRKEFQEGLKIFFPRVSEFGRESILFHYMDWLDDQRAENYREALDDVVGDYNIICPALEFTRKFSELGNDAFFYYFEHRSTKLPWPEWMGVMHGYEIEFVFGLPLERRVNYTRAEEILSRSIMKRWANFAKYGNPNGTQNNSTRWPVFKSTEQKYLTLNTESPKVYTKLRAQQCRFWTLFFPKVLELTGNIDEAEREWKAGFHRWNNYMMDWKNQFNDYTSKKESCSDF

Acetylcholinesterase = Acetylcholinesterase (Electrophorus electricus, UniProt O42275); test: Inhibition of electric eel AChE using DTNB as substrate incubated for 5 mins prior to substrate addition measured after 2 mins by Ellman's method
Chain of Acetylcholinesterase (O42275 whole entry): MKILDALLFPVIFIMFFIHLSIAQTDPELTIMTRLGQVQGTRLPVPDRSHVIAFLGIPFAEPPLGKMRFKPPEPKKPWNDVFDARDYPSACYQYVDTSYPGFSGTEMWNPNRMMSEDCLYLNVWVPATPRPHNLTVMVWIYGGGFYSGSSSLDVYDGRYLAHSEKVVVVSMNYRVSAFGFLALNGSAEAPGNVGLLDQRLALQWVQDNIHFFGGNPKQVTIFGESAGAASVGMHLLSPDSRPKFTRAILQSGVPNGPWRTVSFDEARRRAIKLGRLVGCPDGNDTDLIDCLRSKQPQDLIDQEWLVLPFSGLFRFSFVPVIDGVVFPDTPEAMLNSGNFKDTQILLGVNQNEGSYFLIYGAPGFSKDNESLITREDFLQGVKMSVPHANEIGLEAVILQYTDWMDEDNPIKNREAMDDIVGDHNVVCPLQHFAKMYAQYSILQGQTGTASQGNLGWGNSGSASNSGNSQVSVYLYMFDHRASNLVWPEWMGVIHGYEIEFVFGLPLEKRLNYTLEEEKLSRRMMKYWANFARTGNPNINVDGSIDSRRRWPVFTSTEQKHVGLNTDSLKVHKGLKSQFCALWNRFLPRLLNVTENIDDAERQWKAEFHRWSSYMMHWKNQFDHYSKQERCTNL

[1] = biological target: Amyloid-beta precursor protein (Homo sapiens) (UniProt P05067); conditions: at 25 µM
Chain of Amyloid-beta precursor protein (Homo sapiens) (P05067 whole entry): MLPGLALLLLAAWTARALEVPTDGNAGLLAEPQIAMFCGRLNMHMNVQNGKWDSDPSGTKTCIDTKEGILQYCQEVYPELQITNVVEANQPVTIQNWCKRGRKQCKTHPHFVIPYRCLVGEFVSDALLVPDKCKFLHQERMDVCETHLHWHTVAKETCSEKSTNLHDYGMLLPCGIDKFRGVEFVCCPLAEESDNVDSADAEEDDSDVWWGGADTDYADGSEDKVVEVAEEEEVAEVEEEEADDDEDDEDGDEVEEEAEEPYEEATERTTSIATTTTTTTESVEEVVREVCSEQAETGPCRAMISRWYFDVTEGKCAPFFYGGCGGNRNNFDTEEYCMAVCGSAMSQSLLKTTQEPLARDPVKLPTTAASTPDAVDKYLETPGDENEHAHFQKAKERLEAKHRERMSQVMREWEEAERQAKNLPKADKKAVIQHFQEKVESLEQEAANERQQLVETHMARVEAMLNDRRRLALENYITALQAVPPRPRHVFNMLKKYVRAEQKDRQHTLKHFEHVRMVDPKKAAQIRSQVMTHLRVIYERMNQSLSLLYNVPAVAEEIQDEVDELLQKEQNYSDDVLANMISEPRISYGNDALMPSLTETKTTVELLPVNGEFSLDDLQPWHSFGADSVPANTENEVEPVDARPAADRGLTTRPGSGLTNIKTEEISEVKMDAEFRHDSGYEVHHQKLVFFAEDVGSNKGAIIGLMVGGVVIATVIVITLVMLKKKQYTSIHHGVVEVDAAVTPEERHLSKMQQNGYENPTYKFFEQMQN

[2] = Metal chelating activity of the compound assessed as reduction of Cu2+-amyloid beta (1 to 42)-complex induced H2O2 production from ascorbate at 800 nM after 30 mins by HRP/Amplex Red assay relative to control; type: physicochemical; set-up: scale not given: the % may be the effect or the level left; conditions: 0.5 h, 0.8 µM
How it was run: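 Per well, in phosphate buffer (100 μL): CuCl2 400 nM, Aβ 200 nM, chelator 800 nM (1% v/v DMSO) and sodium ascorbate 10 mM, held 30 min at room temperature. Working solution with Amplex Red and HRP then added for another 30 min at room temperature. Fluorescence ex/em 530/590 nm. At least three measurements.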

[3] = Metal chelating activity of the compound assessed as reduction of Cu2+-induced amyloid beta (1 to 42) (unknown origin) aggregation at 50 uM after 24 hrs by thioflavin-T-based fluorescence assay relative to control; type: physicochemical
How it was run: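 Aβ1–42 was HFIP-treated, dried, and held as DMSO stock. Diluted in […] (pH 6.6) with […]; 25 μM peptide incubated with or without 25 μM Cu2+ and 50 μM compound, 37 °C, 24 h.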

[4] = Cytotoxicity against HEK293 cells assessed as cell viability at 1 uM after 48 hrs by MTT assay relative to control; type: cell-based; conditions: human, read-out: Activity
How it was run: (§1)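 HEK 293 cells grown in DMEM with 10% FBS and 1% penicillin–streptomycin at 37 °C, 5% CO2. Seeded at 5000 cells/well and cultured 24 h, then exposed 48 h to compound (DMSO stock diluted in complete medium; 0.1–100 μM final), in triplicate. MTT added for 4 h, formazan dissolved in DMSO, absorbance read at 570 nm against 630 nm reference. Mean ± SEM of 3 independent experiments.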

[5] = Metal chelating activity of the compound assessed as formation of Cu2+-compound complex at 50 uM after 30 mins by UV-vis spectrometry; type: physicochemical; conditions: 0.5 h
How it was run: (§2)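 UV absorption scan from 200 to 600 nm of compound in methanol, alone or with CuCl2 or FeSO4. Read after 30 min at room temperature, with compound and metal each at 50 μM final.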

[6] = Cytotoxicity against HEK293 cells assessed as cell viability at 25 uM after 48 hrs by MTT assay relative to control; type: cell-based; conditions: human, read-out: Activity; how it was run: as §1
[7] = Metal chelating activity of the compound assessed as reduction of Cu2+-induced amyloid beta (1 to 42) (unknown origin) aggregation at 50 uM after 24 hrs by transmission electron microscopic analysis; type: physicochemical
How it was run: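 Aβ1–42 diluted in 20 mM phosphate buffer (pH 7.4) at 4 °C. Preincubated 2 min with Cu2+ (Aβ and Cu2+ each 25 μM final), then incubated 24 h at 37 °C with or without compound at 50 μM. Samples placed on carbon-coated grids for 2 min at room temperature, stained 2 min with 1% uranyl acetate, and imaged by TEM.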

[8] = Cytotoxicity against HEK293 cells assessed as cell viability at 50 uM after 48 hrs by MTT assay relative to control; type: cell-based; conditions: human, read-out: Activity; how it was run: as §1
HEK293 = test: Cytotoxicity against HEK293 cells assessed as cell viability at 0.1 to 100 uM after 48 hrs by MTT assay relative to control; type: cell-based; conditions: human, hek293, 48 h; how it was run: as §1
[9] = Cytotoxicity against HEK293 cells assessed as cell viability at 10 uM after 48 hrs by MTT assay relative to control; type: cell-based; conditions: human, read-out: Activity; how it was run: as §1
[10] = Cytotoxicity against HEK293 cells assessed as cell viability at 100 uM after 48 hrs by MTT assay relative to control; type: cell-based; conditions: human, read-out: Activity; how it was run: as §1
[11] = Cytotoxicity against HEK293 cells assessed as cell viability at 0.1 uM after 48 hrs by MTT assay relative to control; type: cell-based; conditions: human, read-out: Activity; how it was run: as §1
[12] = Metal chelating activity of the compound assessed as formation of Fe2+-compound complex at 50 uM after 30 mins by UV-vis spectrometry; type: physicochemical; conditions: 0.5 h; how it was run: as §2

SMILES: Oc1ccc(/C=C/CSSC/C=C/c2ccc(O)cc2)cc1
IC50 (Cholinesterase): 63 µM
IC50 (Acetylcholinesterase): 12300 nM
inhibition [1]: 53%

Activity [2]: > 80%
SMILES: O=C(O)CN(CCN(CC(=O)O)CC(=O)O)CC(=O)O [EDETIC ACID]

inhibition (INH) [3]: 65.9%
SMILES: COc1cc(/C=C/C(=O)CC(=O)/C=C/c2ccc(O)c(OC)c2)ccc1O [CURCUMIN]

SMILES: Clc1cccc(/C=C/CSSC/C=C/c2cccc(Cl)c2)c1
IC50 (Cholinesterase): > 100 µM
IC50 (Acetylcholinesterase): 44200 nM
inhibition [1]: 52.4%

SMILES: O=C(/C=C/c1ccc(Br)cc1)SSC(=O)/C=C/c1ccc(Br)cc1
IC50 (Cholinesterase): 37.2 µM
IC50 (Acetylcholinesterase): 340 nM
inhibition [1]: 52.2%

SMILES: COc1cc(/C=C/C(=O)SSC(=O)/C=C/c2ccc(O)c(OC)c2)ccc1O
viability at 48 h, 1 µM [4]: 96.5%
Activity [5]: Active
inhibition (INH) [3]: 78.5%
IC50 (Cholinesterase): 12.9 µM
viability at 48 h, 25 µM [6]: 92.3%
IC50 (Acetylcholinesterase): 121 nM
inhibition (INH) [7]: Active
Activity [2]: 62%
viability at 48 h, 50 µM [8]: 90.1%
Activity (HEK293): Dose-dependent effect
viability at 48 h, 10 µM [9]: 94.4%
inhibition [1]: 71.4%
viability at 48 h, 100 µM [10]: 80.9%
viability at 48 h, 0.1 µM [11]: 97.3%
Activity [12]: Active

SMILES: Brc1cccc(/C=C/CSSC/C=C/c2cccc(Br)c2)c1
IC50 (Cholinesterase): 75.4 µM
IC50 (Acetylcholinesterase): 23700 nM
inhibition [1]: 39.4%

SMILES: COc1ccc(/C=C/CSSC/C=C/c2ccc(OC)cc2)cc1
IC50 (Cholinesterase): 59.5 µM
IC50 (Acetylcholinesterase): 8290 nM
inhibition [1]: 58.5%

SMILES: O=C(/C=C/c1ccc(F)cc1)SSC(=O)/C=C/c1ccc(F)cc1
IC50 (Cholinesterase): 32.4 µM
IC50 (Acetylcholinesterase): 450 nM
inhibition [1]: 62.4%

SMILES: Fc1cccc(/C=C/CSSC/C=C/c2cccc(F)c2)c1
IC50 (Cholinesterase): > 100 µM
IC50 (Acetylcholinesterase): 53200 nM
inhibition [1]: 44.2%

SMILES: Brc1ccc(/C=C/CSSC/C=C/c2ccc(Br)cc2)cc1
IC50 (Cholinesterase): 72.5 µM
IC50 (Acetylcholinesterase): 20800 nM
inhibition [1]: 37.5%

SMILES: Clc1ccc(/C=C/CSSC/C=C/c2ccc(Cl)cc2)cc1
IC50 (Cholinesterase): 94.2 µM
IC50 (Acetylcholinesterase): 37000 nM
inhibition [1]: 48.2%

SMILES: COc1ccc(/C=C/C(=O)SSC(=O)/C=C/c2ccc(OC)cc2)cc1
IC50 (Cholinesterase): 16 µM
IC50 (Acetylcholinesterase): 220 nM
inhibition [1]: 63.5%

SMILES: Fc1ccccc1/C=C/CSSC/C=C/c1ccccc1F
IC50 (Cholinesterase): > 100 µM
IC50 (Acetylcholinesterase): 48700 nM
inhibition [1]: 33.5%

SMILES: Clc1cc(Cl)cc(/C=C/CSSC/C=C/c2cc(Cl)cc(Cl)c2)c1
IC50 (Cholinesterase): > 100 µM
IC50 (Acetylcholinesterase): 64600 nM
inhibition [1]: 47.5%

SMILES: COc1ccc(/C=C/CSSC/C=C/c2ccc(OC)c(OC)c2)cc1OC
IC50 (Cholinesterase): 55.2 µM
IC50 (Acetylcholinesterase): 1100 nM
inhibition [1]: 61.2%

SMILES: COc1ccc(/C=C/C(=O)SSC(=O)/C=C/c2ccc(OC)c(OC)c2)cc1OC
viability at 48 h, 1 µM [4]: 96.1%
Activity [5]: Active
inhibition (INH) [3]: 80.9%
IC50 (Cholinesterase): 13.6 µM
viability at 48 h, 25 µM [6]: 95.7%
IC50 (Acetylcholinesterase): 56 nM
inhibition (INH) [7]: Active
Activity [2]: 72%
viability at 48 h, 50 µM [8]: 92.8%
Activity (HEK293): Dose-dependent effect
viability at 48 h, 10 µM [9]: 95.4%
inhibition [1]: 74.2%
viability at 48 h, 100 µM [10]: 88.6%
viability at 48 h, 0.1 µM [11]: 98.9%
Activity [12]: Active

SMILES: Fc1cccc(F)c1/C=C/CSSC/C=C/c1c(F)cccc1F
IC50 (Cholinesterase): > 100 µM
IC50 (Acetylcholinesterase): 42300 nM
inhibition [1]: 39.5%

SMILES: O=C(/C=C/c1ccc(O)cc1)SSC(=O)/C=C/c1ccc(O)cc1
IC50 (Cholinesterase): 24.5 µM
IC50 (Acetylcholinesterase): 210 nM
inhibition [1]: 66.4%

SMILES: O=C(/C=C/c1ccc(Cl)cc1)SSC(=O)/C=C/c1ccc(Cl)cc1
IC50 (Cholinesterase): 35.6 µM
IC50 (Acetylcholinesterase): 510 nM
inhibition [1]: 65.6%

SMILES: O=C(/C=C/c1cccc(Br)c1)SSC(=O)/C=C/c1cccc(Br)c1
IC50 (Cholinesterase): 38.7 µM
IC50 (Acetylcholinesterase): 540 nM
inhibition [1]: 68.7%

SMILES: COc1cc(/C=C/CSSC/C=C/c2ccc(O)c(OC)c2)ccc1O
IC50 (Cholinesterase): 57.9 µM
IC50 (Acetylcholinesterase): 1450 nM
inhibition [1]: 66.9%

SMILES: COc1ccc(/C=C/C(=O)SSC(=O)/C=C/c2ccc(OC)cc2OC)c(OC)c1
IC50 (Cholinesterase): 14.9 µM
IC50 (Acetylcholinesterase): 142 nM
inhibition [1]: 69%
